Experiments:
Hepatocyte [1] = assay: Drug uptake in human hepatocyte at 2 uM after 16 hrs assessed per 10^6 cells; format: ADME, cell-based; details: hepatocytes
Method in brief: (§1)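 Primary human hepatocytes from 4 donors were plated at 1.5 million cells/well on collagen and recovered for ≥18 h. They were dosed with 3H-labelled drug at 2 μM (10 μCi/ml) for 1–72 h, in duplicate, at 37°C. Cold 60% methanol extracts were run on SAX ion-exchange HPLC with radiometric detection and compared with reference standards. Results are pmol/10^6 cells, mean ± S.D.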

Hepatocyte [2] = assay: Drug uptake in human hepatocyte at 25 uM after 24 hrs assessed as 1-((2R,3R,4R,5R)-3-fluoro-4-hydroxy-5-(hydroxymethyl)-3-methyl-tetrahydrofuran-2-yl)pyrimidine-2,4(1H,3H)-dione tri phosphate level per 10^6 cells; format: ADME, cell-based; details: hepatocytes
Method in brief: (§2)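 Primary human hepatocytes from 3 donors were plated on collagen and recovered for ≥18 h. They were exposed for 24 h, in duplicate, to 0–250 μM drug: 3H-labelled material diluted with unlabelled compound. Total intracellular radioactivity and individual phosphates were measured in methanol extracts by SAX HPLC with radiometric detection. Results are pmol/10^6 cells, mean ± S.D.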

Hepatocyte [3] = assay: Drug uptake in human hepatocyte at 2 uM after 24 hrs assessed as 4-amino-1-((2R,3R,4R,5R)-3-fluoro-4-hydroxy-5-(hydroxymethyl)-3-methyl-tetrahydrofuran-2-yl)[…]-2(1H)-one tri phosphate level per 10^6 cells; format: ADME, cell-based; details: hepatocytes; method in brief: as §1
Hepatocyte [4] = assay: Drug uptake in human hepatocyte at 100 uM after 24 hrs assessed as 4-amino-1-((2R,3R,4R,5R)-3-fluoro-4-hydroxy-5-(hydroxymethyl)-3-methyl-tetrahydrofuran-2-yl)pyrimidin-2(1H)-one tri phosphate level per 10^6 cells; format: ADME, cell-based; details: hepatocytes; method in brief: as §2
Hepatocyte [5] = assay: Drug uptake in human hepatocyte at 2 uM after 16 hrs assessed as 4-amino-1-((2R,3R,4R,5R)-3-fluoro-4-hydroxy-5-(hydroxymethyl)-3-methyl-tetrahydrofuran-2-yl)[…]-2(1H)-one tri phosphate level per 10^6 cells; format: ADME, cell-based; details: hepatocytes; method in brief: as §1
Hepatocyte [6] = assay: Drug uptake in human hepatocyte at 2 uM after 72 hrs assessed as 1-((2R,3R,4R,5R)-3-fluoro-4-hydroxy-5-(hydroxymethyl)-3-methyl-tetrahydrofuran-2-yl)[…] tri phosphate level per 10^6 cells; format: ADME, cell-based; details: hepatocytes; method in brief: as §1
Hepatocyte [7] = assay: Drug uptake in human hepatocyte at 100 uM after 24 hrs assessed as 1-((2R,3R,4R,5R)-3-fluoro-4-hydroxy-5-(hydroxymethyl)-3-methyl-tetrahydrofuran-2-yl)pyrimidine-2,4(1H,3H)-dione di phosphate level per 10^6 cells; format: ADME, cell-based; details: hepatocytes; method in brief: as §2
Hepatocyte [8] = assay: Drug uptake in human hepatocyte at 10 uM after 24 hrs assessed as 1-((2R,3R,4R,5R)-3-fluoro-4-hydroxy-5-(hydroxymethyl)-3-methyl-tetrahydrofuran-2-yl)pyrimidine-2,4(1H,3H)-dione tri phosphate level per 10^6 cells; format: ADME, cell-based; details: hepatocytes; method in brief: as §2
Hepatocyte [9] = assay: Drug uptake in human hepatocyte at 25 uM after 24 hrs assessed as 1-((2R,3R,4R,5R)-3-fluoro-4-hydroxy-5-(hydroxymethyl)-3-methyl-tetrahydrofuran-2-yl)pyrimidine-2,4(1H,3H)-dione di phosphate level per 10^6 cells; format: ADME, cell-based; details: hepatocytes; method in brief: as §2
Hepatocyte [10] = assay: Drug uptake in human hepatocyte at 25 uM after 24 hrs assessed as 4-amino-1-((2R,3R,4R,5R)-3-fluoro-4-hydroxy-5-(hydroxymethyl)-3-methyl-tetrahydrofuran-2-yl)pyrimidin-2(1H)-one tri phosphate level per 10^6 cells; format: ADME, cell-based; details: hepatocytes; method in brief: as §2
Hepatocyte [11] = assay: Drug uptake in human hepatocyte at 2 uM after 24 hrs assessed as 4-amino-1-((2R,3R,4R,5R)-3-fluoro-4-hydroxy-5-(hydroxymethyl)-3-methyl-tetrahydrofuran-2-yl)pyrimidin-2(1H)-one di phosphate level per 10^6 cells; format: ADME, cell-based; details: hepatocytes; method in brief: as §2
Hepatocyte [12] = assay: Drug uptake in human hepatocyte at 10 uM after 24 hrs assessed as 4-amino-1-((2R,3R,4R,5R)-3-fluoro-4-hydroxy-5-(hydroxymethyl)-3-methyl-tetrahydrofuran-2-yl)pyrimidin-2(1H)-one di phosphate level per 10^6 cells; format: ADME, cell-based; details: hepatocytes; method in brief: as §2
Hepatocyte [13] = assay: Drug uptake in human hepatocyte at 250 uM after 24 hrs assessed as 4-amino-1-((2R,3R,4R,5R)-3-fluoro-4-hydroxy-5-(hydroxymethyl)-3-methyl-tetrahydrofuran-2-yl)pyrimidin-2(1H)-one tri phosphate level per 10^6 cells; format: ADME, cell-based; details: hepatocytes; method in brief: as §2
Hepatocyte [14] = assay: Drug uptake in human hepatocyte at 2 uM after 24 hrs assessed as 1-((2R,3R,4R,5R)-3-fluoro-4-hydroxy-5-(hydroxymethyl)-3-methyl-tetrahydrofuran-2-yl)pyrimidine-2,4(1H,3H)-dione tri phosphate level per 10^6 cells; format: ADME, cell-based; details: hepatocytes; method in brief: as §2
Hepatocyte [15] = assay: Drug uptake in human hepatocyte at 2 uM after 24 hrs assessed as 4-amino-1-((2R,3R,4R,5R)-3-fluoro-4-hydroxy-5-(hydroxymethyl)-3-methyl-tetrahydrofuran-2-yl)pyrimidin-2(1H)-one tri phosphate level per 10^6 cells; format: ADME, cell-based; details: hepatocytes; method in brief: as §2
Hepatocyte [16] = assay: Drug uptake in human hepatocyte at 50 uM after 24 hrs assessed as 4-amino-1-((2R,3R,4R,5R)-3-fluoro-4-hydroxy-5-(hydroxymethyl)-3-methyl-tetrahydrofuran-2-yl)pyrimidin-2(1H)-one tri phosphate level per 10^6 cells; format: ADME, cell-based; details: hepatocytes; method in brief: as §2
Hepatocyte [17] = assay: Drug uptake in human hepatocyte at 2 uM after 6 hrs assessed as 4-amino-1-((2R,3R,4R,5R)-3-fluoro-4-hydroxy-5-(hydroxymethyl)-3-methyl-tetrahydrofuran-2-yl)pyrimitrin-2(1H)-one tri phosphate level per 10^6 cells; format: ADME, cell-based; details: hepatocytes; method in brief: as §1
Hepatocyte [18] = assay: Drug uptake in human hepatocyte at 100 uM after 24 hrs assessed per 10^6 cells; format: ADME, cell-based; details: hepatocytes; method in brief: as §2
Hepatitis C virus = assay: Antiviral activity against HCV 1b Con1 in 2209-23 cells after 72 hrs by luciferase based replicon assay; format: functional, organism-based, Hepacivirus hominis; details: genotype 1b Con 1, 2209-23, 72 h
Method in brief: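 Huh7-derived 2209-23 cells carrying a bicistronic genotype 1b Con1 subgenomic HCV replicon with a Renilla luciferase reporter of RNA replication. Cells were exposed to compound for 72 h, and dose-dependent reduction of luciferase activity was measured to give IC50.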

Hepatocyte [19] = assay: Drug uptake in human hepatocyte at 250 uM after 24 hrs assessed per 10^6 cells; format: ADME, cell-based; details: hepatocytes; method in brief: as §2
Hepatocyte [20] = assay: Drug uptake in human hepatocyte at 100 uM after 24 hrs assessed as 4-amino-1-((2R,3R,4R,5R)-3-fluoro-4-hydroxy-5-(hydroxymethyl)-3-methyl-tetrahydrofuran-2-yl)pyrimidin-2(1H)-one di phosphate level per 10^6 cells; format: ADME, cell-based; details: hepatocytes; method in brief: as §2
Hepatocyte [21] = assay: Drug uptake in human hepatocyte at 2 uM after 24 hrs assessed as 1-((2R,3R,4R,5R)-3-fluoro-4-hydroxy-5-(hydroxymethyl)-3-methyl-tetrahydrofuran-2-yl)[…] tri phosphate level per 10^6 cells; format: ADME, cell-based; details: hepatocytes; method in brief: as §1
Hepatocyte [22] = assay: Drug uptake in human hepatocyte at 2 uM after 1 hr assessed per 10^6 cells; format: ADME, cell-based; details: hepatocytes; method in brief: as §1
Hepatocyte [23] = assay: Drug uptake in human hepatocyte at 50 uM after 24 hrs assessed per 10^6 cells; format: ADME, cell-based; details: hepatocytes; method in brief: as §2

## C[C@@]1(F)[C@H](O)[C@@H](CO)O[C@H]1n1ccc(N)nc1=O
Hepatocyte [1]
  Drug uptake: 34.4 pmol
Hepatocyte [2]
  Drug uptake: 21.7 pmol
Hepatocyte [3]
  Drug uptake: 1.1 pmol
Hepatocyte [4]
  Drug uptake: 34.3 pmol
Hepatocyte [5]
  Drug uptake: 0.7 pmol
Hepatocyte [6]
  Drug uptake: 2 pmol
Hepatocyte [7]
  Drug uptake: 34.7 pmol
Hepatocyte [8]
  Drug uptake: 9.6 pmol
Hepatocyte [9]
  Drug uptake: 9.5 pmol
Hepatocyte [10]
  Drug uptake: 11.3 pmol
Hepatocyte [11]
  Drug uptake: 0.3 pmol
Hepatocyte [12]
  Drug uptake: 2.4 pmol
Hepatocyte [13]
  Drug uptake: 40.4 pmol
Hepatocyte [14]
  Drug uptake: 2.4 pmol
Hepatocyte [15]
  Drug uptake: 1.4 pmol
Hepatocyte [16]
  Drug uptake: 18.7 pmol
Hepatocyte [17]
  Drug uptake: 0.6 pmol
Hepatocyte [18]
  Drug uptake: 1529.9 pmol
Hepatitis C virus
  IC50: 600 nM
Hepatocyte [19]
  Drug uptake: 3591.3 pmol
Hepatocyte [20]
  Drug uptake: 13.4 pmol
Hepatocyte [21]
  Drug uptake: 1.3 pmol
Hepatocyte [22]
  Drug uptake: 30.4 pmol
Hepatocyte [23]
  Drug uptake: 847.9 pmol

Source: ChEMBL document CHEMBL1156500, “Characterization of the metabolic activation of hepatitis C virus nucleoside inhibitor beta-D-2'-Deoxy-2'-fluoro-2'-C-methylcytidine (PSI-6130) and identification of a novel active 5'-triphosphate species” (J Biol Chem, 2007)
